Test results: PMC3625064 (Molecular cell, 2012)
Where a chain is given by its changes, count along the chain named. Names and notes keep the numbering of the source. Values belong to the molecule of their own block, whether it stands above or below them.

Experiments:
[1] = test system: LSD1; assay: nucleosome demethylation by LSD1, stimulation by NPAC; type: biochemical, human; conditions: nucleosomes; Figure S1B
[2] = test system: nucleosomal H3K4me2; assay: nucleosome demethylation assay, demethylase activity toward nucleosomal H3K4me2; type: biochemical; conditions: recombinant NPAC, or NPAC complex purified from HeLa cells via TAP; immunoblot
How it was run: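 Nucleosomes purified from HeLa cells were incubated with tandem-affinity-purified NPAC or LSD2 complexes from HeLa cells, with or without added recombinant NPAC. H3K4 demethylation was assessed by SDS-PAGE and immunoblot with methylation-specific histone H3 antibodies.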

[3] = test system: LSD2 histone demethylation in U2OS cells; assay: immunofluorescence of histone marks in U2OS cells coexpressing LSD2 and NPAC; type: cell-based; conditions: coexpression of NPAC and LSD2; Figure S1D and data not shown
How it was run: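 U2OS cells were transiently transfected with GFP-LSD2 alone or together with NPAC. Histone methylation marks were then detected by immunofluorescence with DAPI as DNA counterstain. Cells expressing similar levels of GFP-LSD2 were compared.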

[4] = biological target: T1, LSD2 (Homo sapiens, UniProt Q8NB78); assay: shorter H3K4me2 peptide; type: biochemical; conditions: H3K4me2 peptide (residues 1–15) as substrate; Figures S6A and S6B
T1 sequence (Q8NB78 1-822): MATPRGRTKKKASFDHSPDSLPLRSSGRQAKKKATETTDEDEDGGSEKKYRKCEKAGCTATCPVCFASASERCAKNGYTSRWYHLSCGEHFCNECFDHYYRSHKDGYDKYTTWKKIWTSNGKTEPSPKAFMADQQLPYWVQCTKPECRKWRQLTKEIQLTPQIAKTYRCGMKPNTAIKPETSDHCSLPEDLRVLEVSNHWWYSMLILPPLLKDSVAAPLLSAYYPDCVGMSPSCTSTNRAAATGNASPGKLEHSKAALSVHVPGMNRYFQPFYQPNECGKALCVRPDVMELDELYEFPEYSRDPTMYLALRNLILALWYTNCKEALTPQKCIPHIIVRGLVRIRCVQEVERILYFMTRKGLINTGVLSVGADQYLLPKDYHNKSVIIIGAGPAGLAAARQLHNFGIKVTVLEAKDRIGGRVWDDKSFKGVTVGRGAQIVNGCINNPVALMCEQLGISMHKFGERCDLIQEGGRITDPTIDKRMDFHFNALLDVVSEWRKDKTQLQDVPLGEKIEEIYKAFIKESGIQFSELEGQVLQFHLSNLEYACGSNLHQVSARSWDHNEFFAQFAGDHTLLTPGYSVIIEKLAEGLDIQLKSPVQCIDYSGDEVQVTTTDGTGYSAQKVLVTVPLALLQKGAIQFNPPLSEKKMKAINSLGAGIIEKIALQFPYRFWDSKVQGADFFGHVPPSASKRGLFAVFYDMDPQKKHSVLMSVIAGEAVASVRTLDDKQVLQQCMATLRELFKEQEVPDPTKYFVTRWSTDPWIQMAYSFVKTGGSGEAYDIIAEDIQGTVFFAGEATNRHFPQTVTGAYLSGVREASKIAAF
How it was run: (§1)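 Purified LSD2 (full-length or residues 51–822) was incubated with NPAC-derived peptides or proteins and an H3K4me2 peptide substrate. Products were desalted on C18 tips and analysed by MALDI-TOF MS at constant laser intensity for me1/me2 masses.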

[5] = biological target: T1, LSD2; assay: longer H3K4me2 peptide; type: biochemical; conditions: H3K4me2 peptide (1–44) as substrate; Figure S6C
How it was run: as §1

[6] = biological target: T1, LSD2; assay: nucleosome demethylation assay, stimulation; type: biochemical; conditions: nucleosome demethylation; more NPAC and LSD2 proteins used; Figure S6E

cofactor activity with shorter H3K4me2 peptide (residues 1–15) [4]: did not detect NPAC cofactor activity
B1: NPAC: NPAC/GLYR1 (UniProtKB/Swiss-Prot ID: Q49A26), contains PWWP domain, AT-hook motif, and dehydrogenase domain (protein, UniProt Q49A26 1-553, looked up)
Cytokine-like nuclear factor …: MAAVSLRLGDLVWGKLGRYPPWPGKIVNPPKDLKKPRGKKCFFVKFFGTEDHAWIKVEQLKPYHAHKEEMIKINKGKRFQQAVDAVEEFLRRAKGKDQTSSHNSSDDKNRRNSSEERSRPNSGDEKRKLSLSEGKVKKNMGEGKKRVSSGSSERGSKSPLKRAQEQSPRKRGRPPKDEKDLTIPESSTVKGMMAGPMAAFKWQPTASEPVKDADPHFHHFLLSQTEKPAVCYQAITKKLKICEEETGSTSIQAADSTAVNGSITPTDKKIGFLGLGLMGSGIVSNLLKMGHTVTVWNRTAEKCDLFIQEGARLGRTPAEVVSTCDITFACVSDPKAAKDLVLGPSGVLQGIRPGKCYVDMSTVDADTVTELAQVIVSRGGRFLEAPVSGNQQLSNDGMLVILAAGDRGLYEDCSSCFQAMGKTSFFLGEVGNAAKMMLIVNMVQGSFMATIAEGLTLAQVTGQSQQTLLDILNQGQLASIFLDQKCQNILQGNFKPDFYLKYIQKDLRLAIALGDAVNHPTPMAAAANEVYKRAKALDQSDNDMSAVYRAYIH
modifications: His tag
stimulatory effect on nucleosome demethylation by LSD1 [1]: no stimulatory effect
histone demethylase activity toward nucleosomes [2]: possesses no demethylase activity
change of H3K9me2 and other histone marks [3]: no detectable changes

stimulation of LSD2 demethylation of the longer H3K4me2 peptide (1–44) [5]: very weak or undetectable
cofactor activity of full-length NPAC protein, more NPAC and LSD2 proteins [6]: residual stimulatory activity
B2: NPAC F217A protein: full-length F217A NPAC protein (protein, UniProt Q49A26 1-553, looked up, variant F217A)
chain: B1 Cytokine-like nuclear factor … with F217A
modifications: full-length
